The values below come from ChEMBL document CHEMBL1157595, “Synthesis and biological evaluation of botulinum neurotoxin a protease inhibitors” (J Med Chem, 2010).

Calls of active or inactive are those of the source. No cut-off for these calls is given here.

One assay addresses T1, Lethal factor (Bacillus anthracis, UniProt P15917).
T1 sequence (P15917 whole entry): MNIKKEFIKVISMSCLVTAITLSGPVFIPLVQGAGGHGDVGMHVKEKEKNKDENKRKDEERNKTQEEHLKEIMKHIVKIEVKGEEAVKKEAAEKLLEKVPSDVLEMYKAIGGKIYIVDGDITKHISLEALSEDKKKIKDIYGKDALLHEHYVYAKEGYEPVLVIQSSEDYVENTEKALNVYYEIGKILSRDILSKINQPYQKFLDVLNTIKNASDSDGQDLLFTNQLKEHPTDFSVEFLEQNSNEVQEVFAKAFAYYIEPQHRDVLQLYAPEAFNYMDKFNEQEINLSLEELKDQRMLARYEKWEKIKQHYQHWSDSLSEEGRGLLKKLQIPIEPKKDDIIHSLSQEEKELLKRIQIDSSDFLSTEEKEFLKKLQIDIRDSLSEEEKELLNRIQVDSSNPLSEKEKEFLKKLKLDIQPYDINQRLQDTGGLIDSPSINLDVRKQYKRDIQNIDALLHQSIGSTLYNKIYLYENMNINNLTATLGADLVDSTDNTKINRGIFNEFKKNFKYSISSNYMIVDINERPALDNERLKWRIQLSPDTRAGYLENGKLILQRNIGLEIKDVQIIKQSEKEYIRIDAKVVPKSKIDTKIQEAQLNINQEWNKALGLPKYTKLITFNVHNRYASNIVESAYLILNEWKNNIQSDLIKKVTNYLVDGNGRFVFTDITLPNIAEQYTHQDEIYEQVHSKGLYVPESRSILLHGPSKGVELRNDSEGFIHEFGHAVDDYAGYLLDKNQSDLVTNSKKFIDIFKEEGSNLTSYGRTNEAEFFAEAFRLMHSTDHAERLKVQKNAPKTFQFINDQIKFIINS
Kind of assay: Inhibition of Bacillus anthracis anthrax lethal factor by FRET assay.

Assay [1] concerns the target T2, Botulinum neurotoxin type A (Clostridium botulinum, UniProt P0DPI0). The assay can be described thus: Inhibition of Clostridium botulinum toxin BoNT/A light chain by FRET assay. In outline: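 Recombinant BoNT/A light chain was assayed by FRET substrate cleavage in 50 mM HEPES–0.05% Tween, pH 7.4. Reactions were stopped with acetic acid (0.5% final), and cleaved substrate fluorescence was read at 485 nm after excitation at 398 nm.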

Assay [2] in a line: Selectivity ratio of IC50 for Bacillus anthracis anthrax lethal factor to IC50 for Clostridium botulinum toxin BoNT/A light chain.
The target in assay [3] is T2, Botulinum neurotoxin type A. Kind of assay: Inhibition of Clostridium botulinum toxin BoNT/A light chain by HPLC-based assay. In outline:
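Secondary HPLC-based cleavage assay with recombinant BoNT/A light chain, used to confirm FRET data. Values are the average of two experiments with variation under 10%.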

Assay [4] deals with Matrix metalloproteinase-9 (Homo sapiens) (UniProt P14780). The assay can be described thus: Inhibition of human MMP9.
Chain of Matrix metalloproteinase-9 (Homo sapiens) (P14780 whole entry): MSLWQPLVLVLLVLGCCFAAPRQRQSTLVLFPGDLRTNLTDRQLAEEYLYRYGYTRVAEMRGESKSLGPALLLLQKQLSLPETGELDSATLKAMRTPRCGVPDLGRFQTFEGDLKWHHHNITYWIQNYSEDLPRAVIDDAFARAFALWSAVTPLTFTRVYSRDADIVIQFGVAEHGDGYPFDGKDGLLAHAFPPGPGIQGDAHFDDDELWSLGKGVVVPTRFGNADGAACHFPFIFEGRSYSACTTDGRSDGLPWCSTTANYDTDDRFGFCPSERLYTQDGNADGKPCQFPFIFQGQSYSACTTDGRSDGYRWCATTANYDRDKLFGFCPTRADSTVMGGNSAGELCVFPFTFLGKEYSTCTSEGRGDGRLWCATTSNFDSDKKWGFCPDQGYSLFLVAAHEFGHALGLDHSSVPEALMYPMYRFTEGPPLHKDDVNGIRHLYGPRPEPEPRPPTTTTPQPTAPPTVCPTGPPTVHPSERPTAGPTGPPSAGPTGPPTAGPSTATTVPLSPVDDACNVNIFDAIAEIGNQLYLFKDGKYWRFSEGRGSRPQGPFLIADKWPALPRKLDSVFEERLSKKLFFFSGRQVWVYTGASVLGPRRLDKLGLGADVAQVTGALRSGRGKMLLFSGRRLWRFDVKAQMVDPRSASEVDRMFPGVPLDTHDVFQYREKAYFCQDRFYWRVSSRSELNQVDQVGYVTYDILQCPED
In assay [5] the target is T3, Interstitial collagenase (Homo sapiens) (UniProt P03956).
T3 sequence (whole entry): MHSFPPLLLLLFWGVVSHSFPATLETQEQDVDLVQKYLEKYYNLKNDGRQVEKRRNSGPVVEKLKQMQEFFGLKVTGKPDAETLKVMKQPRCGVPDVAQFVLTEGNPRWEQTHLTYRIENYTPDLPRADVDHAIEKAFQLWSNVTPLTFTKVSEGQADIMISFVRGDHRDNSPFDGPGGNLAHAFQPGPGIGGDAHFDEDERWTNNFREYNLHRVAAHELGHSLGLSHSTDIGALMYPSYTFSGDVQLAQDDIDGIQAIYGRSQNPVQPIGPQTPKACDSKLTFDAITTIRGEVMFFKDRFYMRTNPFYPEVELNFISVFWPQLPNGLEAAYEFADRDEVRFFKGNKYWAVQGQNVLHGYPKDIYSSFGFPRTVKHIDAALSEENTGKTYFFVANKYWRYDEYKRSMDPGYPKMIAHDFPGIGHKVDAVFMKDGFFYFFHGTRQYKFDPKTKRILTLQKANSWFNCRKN
Kind of assay: Inhibition of human MMP1.

Assay [6] concerns the target T4, Botulinum neurotoxin type B (Clostridium botulinum) (UniProt P10844).
T4 sequence (whole entry): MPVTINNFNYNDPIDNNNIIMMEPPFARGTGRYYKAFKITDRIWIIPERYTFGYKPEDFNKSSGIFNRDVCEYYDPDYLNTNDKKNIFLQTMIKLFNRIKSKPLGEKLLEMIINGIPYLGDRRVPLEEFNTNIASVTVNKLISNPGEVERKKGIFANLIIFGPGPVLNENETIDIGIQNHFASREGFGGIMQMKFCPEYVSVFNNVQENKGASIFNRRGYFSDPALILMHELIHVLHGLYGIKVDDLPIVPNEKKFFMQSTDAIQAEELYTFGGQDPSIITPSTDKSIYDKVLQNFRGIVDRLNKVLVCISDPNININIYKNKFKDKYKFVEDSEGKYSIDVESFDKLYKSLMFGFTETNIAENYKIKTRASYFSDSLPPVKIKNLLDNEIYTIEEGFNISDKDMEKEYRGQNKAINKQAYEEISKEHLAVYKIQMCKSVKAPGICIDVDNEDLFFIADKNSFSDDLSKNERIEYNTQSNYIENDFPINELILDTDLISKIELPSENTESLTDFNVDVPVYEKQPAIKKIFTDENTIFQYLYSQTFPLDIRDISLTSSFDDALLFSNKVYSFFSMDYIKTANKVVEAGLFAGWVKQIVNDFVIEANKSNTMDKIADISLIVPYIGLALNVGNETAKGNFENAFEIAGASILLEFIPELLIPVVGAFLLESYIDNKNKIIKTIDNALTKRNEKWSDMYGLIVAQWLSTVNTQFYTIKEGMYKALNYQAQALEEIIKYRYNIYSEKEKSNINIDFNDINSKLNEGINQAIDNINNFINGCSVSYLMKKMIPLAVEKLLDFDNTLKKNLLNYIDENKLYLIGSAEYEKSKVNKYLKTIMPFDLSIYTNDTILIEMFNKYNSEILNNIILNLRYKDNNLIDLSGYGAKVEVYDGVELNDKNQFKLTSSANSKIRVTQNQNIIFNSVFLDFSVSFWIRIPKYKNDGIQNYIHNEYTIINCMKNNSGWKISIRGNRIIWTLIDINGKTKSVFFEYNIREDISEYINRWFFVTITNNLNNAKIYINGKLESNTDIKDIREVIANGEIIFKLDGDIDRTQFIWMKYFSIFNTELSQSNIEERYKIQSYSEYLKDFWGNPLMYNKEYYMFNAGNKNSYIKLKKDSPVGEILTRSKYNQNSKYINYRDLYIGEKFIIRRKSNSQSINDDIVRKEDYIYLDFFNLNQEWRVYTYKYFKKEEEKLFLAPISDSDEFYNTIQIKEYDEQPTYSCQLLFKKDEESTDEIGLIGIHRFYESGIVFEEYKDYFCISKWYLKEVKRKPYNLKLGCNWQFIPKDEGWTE
Kind of assay: Inhibition of Clostridium botulinum toxin BoNT/B.

The target of assay [7] is T2, Botulinum neurotoxin type A. The assay can be described thus: Inhibition of Clostridium botulinum toxin BoNT/A light chain.
In assay [8] the target is Botulinum neurotoxin type A (Clostridium botulinum) (UniProt P0DPI0). The settings on record: 20 uM.
Chain of Botulinum neurotoxin type A (Clostridium botulinum) (P0DPI0 2-448 limits assumed): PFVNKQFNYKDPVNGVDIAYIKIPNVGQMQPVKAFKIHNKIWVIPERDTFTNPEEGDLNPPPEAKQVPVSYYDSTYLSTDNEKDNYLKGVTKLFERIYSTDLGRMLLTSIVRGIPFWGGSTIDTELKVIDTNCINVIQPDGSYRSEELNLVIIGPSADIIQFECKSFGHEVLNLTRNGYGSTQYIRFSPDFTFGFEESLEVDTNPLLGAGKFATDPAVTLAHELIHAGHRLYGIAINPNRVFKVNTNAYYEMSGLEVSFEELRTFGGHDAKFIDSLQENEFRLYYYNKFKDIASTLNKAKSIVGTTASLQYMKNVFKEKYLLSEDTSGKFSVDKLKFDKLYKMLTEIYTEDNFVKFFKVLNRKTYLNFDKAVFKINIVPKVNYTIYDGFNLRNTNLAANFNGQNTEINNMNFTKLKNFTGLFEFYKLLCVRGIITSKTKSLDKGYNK

T2 sequence (P0DPI0 2-448 limits assumed): as above

On to `NC(=O)c1ccc(Oc2ccc(-c3cc4ccc(C(N)=O)cc4[nH]3)cc2)cc1`, for which the IC50 (against Lethal factor; in assay [1]) was greater than 100 µM throughout.

As to `OC1CN=C(c2ccc(Oc3ccc(-c4cc5ccc(C6=NCC(O)CN6)cc5[nH]4)cc3)cc2)NC1` (configuration not stated), in assay [2], the Ratio IC50 was found to be 10. In addition, the IC50 against Lethal factor was greater than 100 µM; in assay [1], 7.3 µM.

On to `CN(C)CC/N=C(\N)c1ccc(Oc2ccc(-c3cc4ccc(/C(N)=N/CCN(C)C)cc4[nH]3)cc2)cc1`, for which the IC50 in [3] was determined as 4.4 µM; at Lethal factor, 28 µM; in assay [1] it was 2.5 µM. Moreover, the Ratio IC50 in assay [2] came out at 10. The inhibition result in assay [4], in [5] and in assay [6] was “inactive” each time.

In assay [7], `NCCCCCCCNCCCCCCCNC(=O)c1cc(CCC(=O)NO)c(CCC(O)(c2ccccc2)c2ccccc2)[nH]1` gave an IC50 of less than 1 µM and a Ki of 0.76 µM.

Consider `N#Cc1ccc(Oc2ccc(-c3cc4ccc(C#N)cc4[nH]3)nc2)cc1`, for which the 50% inhibitory concentration (IC50) (on Lethal factor; in [1]) was greater than 100 µM in each case.

The compound `N#Cc1ccc(Oc2ccc(-c3cc4ccc(C#N)cc4[nH]3)cc2)cc1` gave an IC50 in [1] greater than 100 µM.

As for `Clc1ccc2cc(-c3ccc(Oc4ccc(C5=NCCN5)cc4)cc3)[nH]c2c1`, the results for the IC50 (at Lethal factor; in assay [1]) were 51 µM and greater than 100 µM, respectively.

On to `c1cc(-c2cc3ccc(C4=NCCN4)cc3[nH]2)ccc1C1=NCCN1`, for which the IC50 against Lethal factor is 49 µM; in [1], 20 µM. The inhibition result in [4], in [5] and in assay [6] was “inactive” each time.

In [7], `CCOc1ccc(C(Nc2cccnc2)c2cc(Cl)c3cccnc3c2O)cc1` (configuration not stated) gave an IC50 of 0.5 µM.

Take `c1cc(-c2cc3ccc(C4=NCCN4)cc3s2)ccc1C1=NCCN1`: the IC50 on Lethal factor was greater than 100 µM; in assay [1], 43 µM.

On to `N#Cc1ccc(Oc2ccc(-c3cc4ccc(C#N)cc4[nH]3)cc2)c(Cl)c1`, for which, in assay [1], the IC50 is greater than 100 µM.

Take `c1cc(C2=NCCCN2)ccc1Oc1ccc(-c2cc3ccc(C4=NCCCN4)cc3s2)cc1`: the values for the IC50 (against Lethal factor; in assay [1]) were greater than 100 µM and 54 µM, respectively.

In the case of `c1cc(C2=NCCCN2)ccc1Oc1ccc(-c2cc3ccc(C4=NCCCN4)cc3[nH]2)cc1`, the IC50 in [3] was 43 µM; against Lethal factor it was greater than 100 µM; in assay [1], 21 µM.

For `Clc1ccc(Oc2ccc(-c3cc4ccc(C5=NCCN5)cc4[nH]3)cc2)c(Cl)c1`, the IC50 was 52 µM in assay [3], greater than 100 µM on Lethal factor and greater than 25 µM in assay [1].

Consider `N#Cc1ccc(Oc2ccc(-c3cc4ccc(C(=N)N)cc4[nH]3)cc2)cc1`, for which the IC50 at Lethal factor was greater than 100 µM; in assay [1], greater than 25 µM.

For the compound `c1cc(C2=NCCCN2)ccc1Oc1ccc(-c2nc3ccc(C4=NCCCN4)cc3[nH]2)cc1`, the IC50 in assay [3] stood at 41 µM; in [1], 28 µM.

`c1cc(C2=NCCN2)ccc1Oc1ccc(-c2cc3ccc(C4=NCCN4)cc3[nH]2)cc1`: the half-maximal inhibitory concentration (IC50) came to 9.4 µM in assay [3], 43 µM at Lethal factor and 12.5 µM in assay [1].

As for `N#Cc1ccc(Oc2ccc(-c3cc4ccc(C5=NCCN5)cc4[nH]3)cc2)c(Cl)c1`, the half-inhibitory concentration (IC50) was greater than 100 µM against Lethal factor and 30 µM in assay [1].

Turning to `c1cc(C2=NCCN2)ccc1Oc1ccc(-c2cc3ccc(C4=NCCN4)cc3s2)cc1`, the figures for the IC50 (in assay [3]; at Lethal factor; in assay [1]) were 25 µM, 18 µM and 7.1 µM, respectively.

Take `N=C(N)c1ccc(Oc2ccc(-c3cc4ccc(C(=N)N)cc4[nH]3)cc2)cc1`: the results for the IC50 (in assay [3]; on Lethal factor; in [1]) were 17 µM, 35 µM and 11 µM, respectively. The compound also displayed an inhibition in [8] of 75%.

Turning to `c1cc(-c2cc3ccc(C4=NCCCN4)cc3s2)ccc1C1=NCCCN1`, in [1], the 50% inhibitory concentration (IC50) is greater than 100 µM.

As to `c1cc(C2=NCCN2)ccc1Oc1ccc(-c2cc3ccc(C4=NCCN4)cc3[nH]2)nc1`, the IC50 in assay [3] was greater than 100 µM; against Lethal factor it was 55 µM; in assay [1], 69 µM.

`c1cc(C2=NCCN2)ccc1Oc1ccc(-c2nc3ccc(C4=NCCN4)cc3[nH]2)cc1` gave a concentration for half-maximal inhibition (IC50) in [1] of 24.5 µM.

For `c1cc(C2=NCCCN2)ccc1Oc1ccc(-c2cc3ccc(C4=NCCCN4)cc3[nH]2)nc1`, the IC50 in [3] was greater than 100 µM; against Lethal factor, greater than 100 µM; in assay [1], 67 µM.

`c1cc(-c2cc3ccc(C4=NCCCN4)cc3[nH]2)ccc1C1=NCCCN1`: the IC50 (at Lethal factor; in assay [1]) was greater than 100 µM in each case.

By IC50 is commonly meant the concentration that inhibits the measured activity by half. A higher IC50 goes with a need for much substance. The term inhibition denotes the drop in the measured response relative to a control, in per cent. Broadly, the Ki is the dissociation constant of the complex between target and ligand, obtained from inhibition or displacement.
